Activity calls are given as the source filed them. The calls are words filed in the database; no cut-off is given here.
How the values were obtained:
L1210 = assay: Antitumor activity against mouse L1210 cells allografted in C3H/DBA2F1 hybrid mouse assessed as maximum increase of host life span administered as ip for 5 days relative to control; type: functional
Method in brief: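 Mice (C3H/DBA2 F1 hybrid, 18.5–22.5 g; six per dose level) were inoculated ip with 10^5 L1210 cells. Ip treatment ran once daily on days 1–5, starting 24 h after inoculation, in 0.2 mL per dose. Doses were spaced 0.09 log units apart. ILS = T/C% − 100, significant if above 25%. Significant ILS values were regressed on log dose, and ILSmax was read at the LD10.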

Mus musculus = assay: Toxicity in ip dosed C3H/DBA2F1 hybrid mouse allografted with mouse L1210 cells administered for 5 days measured up to 8 days; type: organism-based; conditions: in vivo
Method in brief: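 C3H/DBA2 F1 hybrid mice (18.5–22.5 g) bearing ip 10^5 L1210 cells were dosed ip once daily for 5 days, starting 24 h after inoculation, at 0.2 mL per dose. Doses were spaced 0.05 log units apart. Deaths before day 8 were taken as drug toxicity, and the dose lethal to 10% of animals (LD10) was derived.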

[1] = Logarithmic function of the retardation factor value of compound by reverse phase chromatography analysis; type: physicochemical
Method in brief: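 Lipophilic-hydrophilic balance read by reversed-phase TLC, using a system described in an earlier report. R_m is calculated as log(1/R_f − 1). Each quoted figure is the mean of at least three determinations.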

Compound	ILSmax (L1210)	log(ILSmax) (L1210)	LD10 (Mus musculus) [mg/kg]	Rm [1]
CNc1ccc2c(Nc3ccc(NS(C)(=O)=O)cc3OC)c3ccccc3nc2c1.Cl	94%	1.97	1.3	0.17
CCc1cccc2c(Nc3ccc(CCC(=O)O)cc3)c3ccccc3nc12.Cl	130%	2.11	200	0.66
CNc1ccc2c(Nc3ccc(NS(C)(=O)=O)cc3)c3ccccc3nc2c1.Cl	103%	2.01	7	-0.01
CS(=O)(=O)O.NC(=O)CCCCCc1ccc(Nc2c3ccccc3nc3ccccc23)cc1	97%	1.99	125	0.41
NC(=O)CCCCCCc1ccc(Nc2c3ccccc3nc3ccccc23)cc1	71%	1.85	110	0.58
NS(=O)(=O)CCc1ccc(Nc2c3ccccc3nc3ccccc23)cc1	68%	1.83	80	-0.2
CCCCS(=O)(=O)Nc1ccc(Nc2c3ccccc3nc3cc(NC(C)=O)ccc23)cc1	84%	1.92	39	0.46
O=C(O)c1ccc(Nc2c3ccccc3nc3ccccc23)cc1	130%	2.11	72	0.27
Cl.O=C(O)CCCCCCCc1ccc(Nc2c3ccccc3nc3ccccc23)cc1	75%	1.88	95	0.82
CS(=O)(=O)O.NC(=O)CCCCCCCc1ccc(Nc2c3ccccc3nc3ccccc23)cc1	53%	1.72	120	0.68
Cl.O=C(O)CCCCCc1ccc(Nc2c3ccccc3nc3ccccc23)cc1	200%	2.3	150	0.75
O=C(O)CCCCc1ccc(Nc2c3ccccc3nc3ccccc23)cc1	187%	2.27	125	0.64
O=C(O)Cc1ccc(Nc2c3ccccc3nc3ccccc23)cc1	22%	1.34	450	0.23
CS(=O)(=O)Nc1ccc(Nc2c3ccccc3nc3ccccc23)cc1	131%		66	0
NC(=O)CCCc1ccc(Nc2c3ccccc3nc3ccccc23)cc1	122%	2.09	85	0.09
CC(=O)Nc1ccc2c(Nc3ccc(CCCCCC(=O)O)cc3)c3ccccc3nc2c1.Cl	inactive		> 500	0.54
O=C(O)CCCCCCc1ccc(Nc2c3ccccc3nc3ccccc23)cc1	74%	1.87	90	0.79
CCS(=O)(=O)Nc1ccc(Nc2c3ccccc3nc3ccccc23)cc1	98%		330	0.25
CS(=O)(=O)O.NC(=O)CCCCCCCCc1ccc(Nc2c3ccccc3nc3ccccc23)cc1	25%	1.4	60	0.77
CN(C)C(=O)CCCc1ccc(Nc2c3ccccc3nc3ccccc23)cc1.Cl		<1.3	52	0.68
Cc1cccc2c(Nc3ccc(CCC(=O)O)cc3)c3ccccc3nc12	124%	2.09	32	0.46
CCCCCS(=O)(=O)Nc1ccc(Nc2c3ccccc3nc3cc(NC(C)=O)ccc23)cc1	61%	1.78	40	0.59
CS(=O)(=O)O.NC(=O)CCCCc1ccc(Nc2c3ccccc3nc3ccccc23)cc1	82%	1.91	110	0.25
Cl.O=C(O)CCc1ccc(Nc2c3ccccc3nc3ccccc23)cc1	163%	2.21	125	0.44

Compound	ILSmax (L1210)	log(ILSmax) (L1210)	LD10 (Mus musculus) [mg/kg]	Rm [1]
CCC(=O)Nc1ccc2c(Nc3ccc(NS(C)(=O)=O)cc3)c3ccccc3nc2c1	119%	2.08	55	0.15
CNc1ccc2c(Nc3ccc(OCCCC(=O)O)cc3)c3ccccc3nc2c1.Cl	30%	>1.48	> 500	0.61
Cl.O=C(O)CCCCCCCCc1ccc(Nc2c3ccccc3nc3ccccc23)cc1	72%	1.86	100	0.85
CCCCCCS(=O)(=O)Nc1ccc(Nc2c3ccccc3nc3ccccc23)cc1.Cl	35%		120	0.75
NC(=O)CCc1ccc(Nc2c3ccccc3nc3ccccc23)cc1	84%	1.92	75	-0.17
CC(=O)Nc1ccc2c(Nc3ccc(C(=O)O)cc3)c3ccccc3nc2c1.Cl	inactive		> 500	0.15
CNc1ccc2c(Nc3ccc(CCCC(=O)O)cc3)c3ccccc3nc2c1.Cl	35%	1.54	400	0.67
Cl.O=C(O)CCCCCCCCCc1ccc(Nc2c3ccccc3nc3ccccc23)cc1	75%	1.88	75	0.86
Cc1cccc2c(Nc3ccc(CC(=O)O)cc3)c3ccccc3nc12	80%	1.9	95	0.3
CCS(=O)(=O)Nc1ccc(Nc2c3ccccc3nc3cc(NC(C)=O)ccc23)cc1	115%	2.06	28	0.1
CCc1cccc2c(Nc3ccc(CC(=O)O)cc3)c3ccccc3nc12	200%	2.3	200	0.52
Cl.O=S(=O)(Cc1ccc(Nc2c3ccccc3nc3ccccc23)cc1)Nc1ccccn1	99%	2	370	-0.04
CS(=O)(=O)O.NC(=O)Cc1ccc(Nc2c3ccccc3nc3ccccc23)cc1	64%	1.81	55	-0.33
CCCS(=O)(=O)Nc1ccc(Nc2c3ccccc3nc3ccccc23)cc1	82%		350	0.43
CC(=O)Nc1ccc2c(Nc3ccc(NS(C)(=O)=O)cc3)c3ccccc3nc2c1	145%		19	-0.12
NS(=O)(=O)c1ccc(Nc2c3ccccc3nc3ccccc23)cc1	inactive		> 500	-0.57
Cl.O=C(O)CCCc1ccc(Nc2c3ccccc3nc3ccccc23)cc1	213%	2.33	190	0.59
CCCS(=O)(=O)Nc1ccc(Nc2c3ccccc3nc3cc(NC(C)=O)ccc23)cc1	115%	2.06	33	0.3
CCCCCCS(=O)(=O)Nc1ccc(Nc2c3ccccc3nc3cc(NC(C)=O)ccc23)cc1	43%	1.63	21	0.7
CCCCS(=O)(=O)Nc1ccc(Nc2c3ccccc3nc3ccccc23)cc1	66%		350	0.56
CC(=O)Nc1ccc2c(=Nc3ccc(CCC(=O)O)cc3)c3ccccc3[nH]c2c1.Cl		<1.3	145	0.27
CCCCCS(=O)(=O)Nc1ccc(Nc2c3ccccc3nc3ccccc23)cc1.Cl	55%		70	0.66
Cl.NS(=O)(=O)Cc1ccc(Nc2c3ccccc3nc3ccccc23)cc1	53%	1.72	62	-0.36
NC(=O)c1ccc(Nc2c3ccccc3nc3ccccc23)cc1		<1.3	182	-0.25

From ChEMBL document CHEMBL3244004, “Potential antitumor agents. 27. Quantitative structure--antileukemic (L1210) activity relationships for the omega-[4-(9-acridinylamino)phenyl]alkanoic acids” (J Med Chem, 1978)
